From ChEMBL document CHEMBL1126633, “Prodrugs of doxorubicin and melphalan and their activation by a monoclonal antibody-penicillin-G amidase conjugate” (J Med Chem, 1993) come the findings set out here.

Common to all, as to assay type: functional, cell-based
The test system of assay [1] is H2981 cell line. Put plainly: Inhibition of [3H]thymidine incorporation in human lung adenocarcinoma cells in the absence of PGA enzyme. The settings on record: H2981, 4 h. In short, it runs like this:
(§1)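 H2981 human lung adenocarcinoma cells (10^7 cells/0.2 mL in IMDM with 10% FBS) were exposed to compound with or without added PGA at 37 °C for 4 h, then washed and counted. Triplicates were plated at 10^5 cells/mL, grown 24 h, and pulsed 24 h with [3H]thymidine (1 µCi/well). IC50 is the concentration giving 50% inhibition of incorporation.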
For orientation: Uptake of a labelled nucleoside into DNA is a usual measure of proliferation.

For assay [2], the system named is H2981 cell line. Description: Inhibition of [3H]thymidine incorporation in human lung adenocarcinoma cells in the presence of PGA enzyme. In short, it runs like this: as §1
In assay [3] the test system is H2981 cell line. Put plainly: Inhibition of [3H]thymidine incorporation in human lung adenocarcinoma cells in the absence of PGA enzyme (compound + 10 micro g/mL calf intestine alkaline phosphatase). The conditions noted are these: H2981, 4 h. In short, it runs like this:
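H2981 cells in IMDM with 10% FBS were exposed to compound without PGA for 4 h at 37 °C. Calf intestinal alkaline phosphatase was added to the incubation at 10 µg/mL. Cells were then washed, plated in triplicate at 10^5 cells/mL, grown 24 h and pulsed 24 h with [3H]thymidine (1 µCi/well). IC50 is the concentration giving 50% inhibition of incorporation.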

By IC50 is commonly meant the midpoint of a concentration-inhibition curve. For the compound `COc1cccc2c1C(=O)c1c(O)c3c(c(O)c1C2=O)C[C@@](O)(C(=O)CO)C[C@@H]3OC1CC(NC(=O)Cc2ccc(N)cc2)C(O)C(C)O1` (some centres not stated), the IC50 is more than 1000 µM in assay [1] and 10 µM in assay [2] (Homo sapiens, H2981, 4 h). In the same order, the values of `COc1cccc2c1C(=O)c1c(O)c3c(c(O)c1C2=O)C[C@@](O)(C(=O)CO)C[C@@H]3OC1CC(NC(=O)Cc2ccccc2)C(O)C(C)O1` (some centres not stated) are 2 µM and 0.2 µM. For the compound `O=C(Cc1ccccc1)NC(Cc1ccc(N(CCCl)CCCl)cc1)C(=O)O` (configuration not stated), the IC50 in assay [1] came to 100 µM; in assay [2] (Homo sapiens, H2981, 4 h), 5 µM. For the compound `COc1cccc2c1C(=O)c1c(O)c3c(c(O)c1C2=O)C[C@@](O)(C(=O)CO)C[C@@H]3OC1CC(NC(=O)Cc2ccc(OP(=O)(O)O)cc2)C(O)C(C)O1` (stereo in doubt), the IC50 in assay [3] is more than 1000 µM; in assay [2] (h2981), 0.7 µM. Take `COc1cccc2c1C(=O)c1c(O)c3c(c(O)c1C2=O)C[C@@](O)(C(=O)CO)C[C@@H]3OC1CC(NC(=O)Cc2ccc(OP(=O)(O)O)cc2)C(O)C(C)O1` (stereo in doubt; 4): the results for the IC50 in assay [1] and in assay [2] (h2981) were more than 1000 µM and 4 µM, respectively. For the compound `COc1cccc2c1C(=O)c1c(O)c3c(c(O)c1C2=O)C[C@@](O)(C(=O)CO)C[C@@H]3O[C@H]1C[C@H](N)[C@H](O)[C@H](C)O1` [DOXORUBICIN], the 50% inhibitory concentration (IC50) in assay [1] was determined as 0.7 µM. Still for that read-out and setting: the figure for `N[C@@H](Cc1ccc(N(CCCl)CCCl)cc1)C(=O)O` [MELPHALAN] is 5 µM.
